Reference: ChEMBL document CHEMBL1142492 (J Med Chem, 2008)

Experiments:
[1] = molecular target: Casein kinase I isoform delta (Homo sapiens) (UniProt P48730); test: Inhibition of CSNK1D at 3 uM
[2] = molecular target: Calcium/calmodulin-dependent protein kinase type 1 (Homo sapiens) (UniProt Q14012); test: Inhibition of CAMK1 at 3 uM
[3] = molecular target: Glutamate NMDA receptor (Rattus norvegicus) (UniProt P35439+Q00959+Q00960+Q00961+Q62645+Q8VHN2+Q9R1M7); test: Displacement of phencyclidine from rat NMDA receptor at 3 uM; type: protein-complex assay
Outline: (§1)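 Counter-screen binding/enzyme panel at single 3 μM, n=2; results as percent inhibition. Species per target as listed (rat NMDA, GABAA sites; human receptors, transporters; rabbit ACE).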

[4] = molecular target: SRSF protein kinase 2 (Homo sapiens) (UniProt P78362); test: Inhibition of SRPK2 at 3 uM
[5] = molecular target: BMP-2-inducible protein kinase (Homo sapiens) (UniProt Q9NSY1); test: Inhibition of BIKE at 3 uM
Sequence of BMP-2-inducible protein kinase (Homo sapiens) (Q9NSY1 whole entry, looked up): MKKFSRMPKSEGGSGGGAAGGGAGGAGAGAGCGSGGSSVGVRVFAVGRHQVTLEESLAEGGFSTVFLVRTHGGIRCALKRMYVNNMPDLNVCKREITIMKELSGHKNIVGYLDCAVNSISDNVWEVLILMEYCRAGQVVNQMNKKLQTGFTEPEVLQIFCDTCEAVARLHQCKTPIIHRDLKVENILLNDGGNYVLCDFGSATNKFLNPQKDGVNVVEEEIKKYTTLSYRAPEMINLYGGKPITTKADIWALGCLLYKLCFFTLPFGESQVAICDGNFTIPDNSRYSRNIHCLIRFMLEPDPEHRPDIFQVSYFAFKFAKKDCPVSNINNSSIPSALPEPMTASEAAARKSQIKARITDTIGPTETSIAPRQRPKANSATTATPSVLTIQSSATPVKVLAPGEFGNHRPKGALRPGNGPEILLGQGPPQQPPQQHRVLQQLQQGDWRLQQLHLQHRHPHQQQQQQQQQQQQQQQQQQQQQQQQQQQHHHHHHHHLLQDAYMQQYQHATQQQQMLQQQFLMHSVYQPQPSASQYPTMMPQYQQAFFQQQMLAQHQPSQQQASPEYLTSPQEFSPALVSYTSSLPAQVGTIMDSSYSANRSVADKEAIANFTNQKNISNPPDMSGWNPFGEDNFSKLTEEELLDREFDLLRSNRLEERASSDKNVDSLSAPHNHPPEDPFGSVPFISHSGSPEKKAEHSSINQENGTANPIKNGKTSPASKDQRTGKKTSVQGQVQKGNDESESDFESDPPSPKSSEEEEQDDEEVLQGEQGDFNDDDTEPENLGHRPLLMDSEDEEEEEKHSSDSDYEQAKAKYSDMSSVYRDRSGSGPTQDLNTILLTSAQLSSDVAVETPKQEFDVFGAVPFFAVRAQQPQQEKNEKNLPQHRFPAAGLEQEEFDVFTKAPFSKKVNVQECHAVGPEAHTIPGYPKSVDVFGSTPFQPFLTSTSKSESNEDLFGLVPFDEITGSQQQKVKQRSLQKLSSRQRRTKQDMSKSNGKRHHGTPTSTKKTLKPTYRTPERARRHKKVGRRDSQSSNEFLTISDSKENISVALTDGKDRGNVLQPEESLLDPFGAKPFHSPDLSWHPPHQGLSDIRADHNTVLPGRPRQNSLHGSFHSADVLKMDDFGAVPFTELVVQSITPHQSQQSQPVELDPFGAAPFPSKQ

[6] = molecular target: Glycogen synthase kinase-3 alpha (Homo sapiens) (UniProt P49840); test: Inhibition of GSK3A at 3 uM
[7] = molecular target: Adenosine receptor A1 (Homo sapiens) (UniProt P30542); test: Inhibition of human adenosine A1 receptor at 3 uM; outline: as §1
[8] = molecular target: NUAK family SNF1-like kinase 1 (Homo sapiens) (UniProt O60285); test: Inhibition of ARK5 at 3 uM
[9] = molecular target: Serine/threonine-protein kinase MARK1 (Homo sapiens) (UniProt Q9P0L2); test: Inhibition of MARK1 at 3 uM
Sequence of Serine/threonine-protein kinase MARK1 (Homo sapiens) (Q9P0L2 whole entry, looked up): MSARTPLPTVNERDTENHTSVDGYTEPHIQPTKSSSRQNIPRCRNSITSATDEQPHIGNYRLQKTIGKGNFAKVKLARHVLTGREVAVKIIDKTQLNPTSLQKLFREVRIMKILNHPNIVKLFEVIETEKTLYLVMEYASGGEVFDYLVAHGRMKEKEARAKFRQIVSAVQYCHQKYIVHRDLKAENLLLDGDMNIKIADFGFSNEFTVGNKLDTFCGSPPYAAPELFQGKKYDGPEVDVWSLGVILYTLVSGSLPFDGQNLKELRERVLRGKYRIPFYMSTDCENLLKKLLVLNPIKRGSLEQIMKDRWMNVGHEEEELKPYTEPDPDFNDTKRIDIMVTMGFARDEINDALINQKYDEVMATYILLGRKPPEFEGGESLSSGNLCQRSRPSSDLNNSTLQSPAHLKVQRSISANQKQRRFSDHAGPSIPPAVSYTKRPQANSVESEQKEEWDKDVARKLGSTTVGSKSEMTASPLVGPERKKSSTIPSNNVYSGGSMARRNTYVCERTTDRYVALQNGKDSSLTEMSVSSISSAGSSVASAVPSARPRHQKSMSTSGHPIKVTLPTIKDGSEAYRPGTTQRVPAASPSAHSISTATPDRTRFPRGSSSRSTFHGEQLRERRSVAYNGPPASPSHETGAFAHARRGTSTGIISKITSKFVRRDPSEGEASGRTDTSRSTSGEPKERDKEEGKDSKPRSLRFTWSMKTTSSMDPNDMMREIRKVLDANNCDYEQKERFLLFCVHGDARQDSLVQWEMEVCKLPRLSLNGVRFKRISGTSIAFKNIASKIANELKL

[10] = molecular target: Tyrosine-protein kinase receptor Tie-1 (Homo sapiens) (UniProt P35590); test: Inhibition of TIE1 at 3 uM
[11] = molecular target: NUAK family SNF1-like kinase 2 (Homo sapiens) (UniProt Q9H093); test: Inhibition of SNARK at 3 uM
[12] = molecular target: Serine/threonine-protein kinase PAK 6 (Homo sapiens) (UniProt Q9NQU5); test: Inhibition of PAK6 at 3 uM
[13] = molecular target: Proto-oncogene tyrosine-protein kinase receptor Ret (Homo sapiens) (UniProt P07949); test: Inhibition of RET at 3 uM
[14] = molecular target: Focal adhesion kinase 1 (Homo sapiens) (UniProt Q05397); test: Inhibition of PTK2 at 3 uM
[15] = molecular target: Ephrin type-A receptor 5 (Homo sapiens) (UniProt P54756); test: Inhibition of EPHA5 at 3 uM
Sequence of Ephrin type-A receptor 5 (Homo sapiens) (P54756 whole entry): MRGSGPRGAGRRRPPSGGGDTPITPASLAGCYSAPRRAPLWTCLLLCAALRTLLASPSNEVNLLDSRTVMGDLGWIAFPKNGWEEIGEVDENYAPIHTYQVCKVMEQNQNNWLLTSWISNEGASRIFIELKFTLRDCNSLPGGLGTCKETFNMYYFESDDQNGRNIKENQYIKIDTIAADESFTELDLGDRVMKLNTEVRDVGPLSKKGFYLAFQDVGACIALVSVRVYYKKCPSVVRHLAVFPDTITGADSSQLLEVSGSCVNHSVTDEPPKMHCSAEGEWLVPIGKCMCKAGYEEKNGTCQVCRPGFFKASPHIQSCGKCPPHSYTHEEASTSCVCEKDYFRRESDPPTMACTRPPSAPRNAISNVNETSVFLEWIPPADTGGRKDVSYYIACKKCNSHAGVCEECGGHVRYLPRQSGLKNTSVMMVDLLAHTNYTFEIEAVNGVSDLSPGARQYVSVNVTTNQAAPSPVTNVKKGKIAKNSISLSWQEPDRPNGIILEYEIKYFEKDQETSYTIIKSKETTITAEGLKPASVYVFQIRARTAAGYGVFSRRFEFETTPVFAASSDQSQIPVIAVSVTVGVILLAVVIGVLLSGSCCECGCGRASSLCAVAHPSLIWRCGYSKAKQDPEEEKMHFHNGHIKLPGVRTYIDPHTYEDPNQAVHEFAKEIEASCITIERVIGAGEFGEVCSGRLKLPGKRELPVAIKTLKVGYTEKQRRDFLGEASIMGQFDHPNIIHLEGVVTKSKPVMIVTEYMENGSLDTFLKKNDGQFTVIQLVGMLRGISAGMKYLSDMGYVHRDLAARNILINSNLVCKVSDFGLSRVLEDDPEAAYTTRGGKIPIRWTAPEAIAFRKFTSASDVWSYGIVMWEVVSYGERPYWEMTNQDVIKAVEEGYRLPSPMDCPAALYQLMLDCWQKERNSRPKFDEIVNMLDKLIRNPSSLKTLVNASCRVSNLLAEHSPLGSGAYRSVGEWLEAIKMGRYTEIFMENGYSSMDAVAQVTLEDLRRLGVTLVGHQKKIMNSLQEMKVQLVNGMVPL
Outline: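 Single-concentration kinase panel scoring: each value is the percentage of enzyme activity remaining relative to a DMSO-only control. An activity statistically indistinct from DMSO control was scored "no hit".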

[16] = molecular target: Muscarinic acetylcholine receptor M2 (Homo sapiens) (UniProt P08172); test: Inhibition of human muscarinic M2 receptor at 3 uM; outline: as §1
[17] = molecular target: Dual specificity protein kinase TTK (Homo sapiens) (UniProt P33981); test: Inhibition of TTK at 3 uM
[18] = molecular target: LIM domain kinase 1 (Homo sapiens) (UniProt P53667); test: Inhibition of LIMK1 at 3 uM
[19] = species: Homo sapiens; conditions: 3 uM
[20] = molecular target: Mitogen-activated protein kinase 13 (Homo sapiens) (UniProt O15264); test: Inhibition of p38-delta at 3 uM
Sequence of Mitogen-activated protein kinase 13 (Homo sapiens) (O15264 whole entry): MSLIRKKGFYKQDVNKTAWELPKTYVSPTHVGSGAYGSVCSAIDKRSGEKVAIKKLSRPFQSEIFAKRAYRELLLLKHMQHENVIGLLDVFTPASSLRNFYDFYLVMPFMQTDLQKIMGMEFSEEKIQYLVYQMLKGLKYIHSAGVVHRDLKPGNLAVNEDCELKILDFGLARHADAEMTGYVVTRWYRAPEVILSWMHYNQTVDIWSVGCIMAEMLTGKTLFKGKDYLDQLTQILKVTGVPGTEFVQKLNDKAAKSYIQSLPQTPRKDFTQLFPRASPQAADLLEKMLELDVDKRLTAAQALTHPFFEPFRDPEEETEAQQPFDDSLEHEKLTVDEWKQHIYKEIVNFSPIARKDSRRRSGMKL

[21] = Half life in Sprague-Dawley rat at 1 mg/kg, iv; conditions: in vivo
[22] = molecular target: Beta-1 adrenergic receptor (Homo sapiens) (UniProt P08588); test: Inhibition of human adrenergic beta-1 receptor at 3 uM; outline: as §1
[23] = molecular target: Homeodomain-interacting protein kinase 1 (Homo sapiens) (UniProt Q86Z02); test: Inhibition of HIPK1 at 3 uM
[24] = molecular target: Platelet-derived growth factor receptor beta (Homo sapiens) (UniProt P09619); test: Inhibition of PDGFRB at 3 uM
Sequence of Platelet-derived growth factor receptor beta (Homo sapiens) (P09619 whole entry): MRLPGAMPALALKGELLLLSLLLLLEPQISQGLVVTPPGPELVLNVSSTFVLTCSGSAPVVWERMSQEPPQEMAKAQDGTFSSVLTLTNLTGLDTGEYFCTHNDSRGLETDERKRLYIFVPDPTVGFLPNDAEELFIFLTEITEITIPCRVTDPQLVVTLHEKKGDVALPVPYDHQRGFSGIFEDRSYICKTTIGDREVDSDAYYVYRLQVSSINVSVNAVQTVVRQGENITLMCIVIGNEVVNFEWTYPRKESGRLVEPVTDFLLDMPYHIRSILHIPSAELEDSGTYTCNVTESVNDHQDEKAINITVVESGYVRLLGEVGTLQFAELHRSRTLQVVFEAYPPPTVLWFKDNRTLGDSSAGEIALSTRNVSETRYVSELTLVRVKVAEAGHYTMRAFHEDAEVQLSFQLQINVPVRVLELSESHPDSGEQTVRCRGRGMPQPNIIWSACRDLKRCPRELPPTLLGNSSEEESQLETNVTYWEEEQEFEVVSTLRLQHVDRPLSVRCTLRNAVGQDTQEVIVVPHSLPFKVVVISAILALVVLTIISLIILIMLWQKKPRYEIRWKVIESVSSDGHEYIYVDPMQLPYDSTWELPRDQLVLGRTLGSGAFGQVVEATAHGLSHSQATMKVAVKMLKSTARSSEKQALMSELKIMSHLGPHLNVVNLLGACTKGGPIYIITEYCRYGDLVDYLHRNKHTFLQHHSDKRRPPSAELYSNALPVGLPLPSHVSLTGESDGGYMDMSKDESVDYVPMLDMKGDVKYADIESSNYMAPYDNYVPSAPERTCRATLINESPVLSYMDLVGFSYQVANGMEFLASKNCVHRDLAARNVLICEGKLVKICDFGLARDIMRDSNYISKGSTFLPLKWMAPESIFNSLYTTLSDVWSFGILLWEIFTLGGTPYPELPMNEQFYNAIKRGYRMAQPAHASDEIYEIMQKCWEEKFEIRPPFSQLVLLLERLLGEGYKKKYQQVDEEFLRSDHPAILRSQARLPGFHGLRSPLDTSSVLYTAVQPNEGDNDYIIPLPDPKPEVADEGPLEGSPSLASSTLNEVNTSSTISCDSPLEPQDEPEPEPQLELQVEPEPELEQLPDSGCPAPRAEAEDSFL

Sequence of Calcium/calmodulin-dependent protein kinase type 1 (Homo sapiens) (Q14012 whole entry, looked up): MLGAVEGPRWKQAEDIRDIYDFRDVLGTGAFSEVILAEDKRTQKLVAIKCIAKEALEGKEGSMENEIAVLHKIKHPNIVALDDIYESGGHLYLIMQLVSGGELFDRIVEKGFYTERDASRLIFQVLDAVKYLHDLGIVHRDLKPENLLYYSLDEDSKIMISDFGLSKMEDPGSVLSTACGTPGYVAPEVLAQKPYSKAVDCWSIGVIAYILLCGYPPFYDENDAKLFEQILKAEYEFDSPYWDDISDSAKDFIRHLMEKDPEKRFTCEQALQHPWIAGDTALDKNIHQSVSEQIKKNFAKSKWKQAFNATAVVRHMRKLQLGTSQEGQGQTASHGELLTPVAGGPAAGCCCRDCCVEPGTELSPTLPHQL

CN(C)CCOc1cc(-c2cn[nH]c2)ccc1NC(=O)C1COc2ccccc2O1 (centres undefined) [SR-3677]
inhibition [1]: < 10% | inhibition [2]: < 10% | inhibition [3]: -2% | inhibition [4]: < 10% | inhibition [5]: < 10% | inhibition [6]: < 10% | inhibition [7]: -4% | inhibition [8]: < 10% | inhibition [9]: < 10% | inhibition [10]: < 10% | inhibition [11]: < 10% | inhibition [12]: < 10% | inhibition [13]: < 10% | inhibition [14]: < 10% | inhibition [15]: < 10% | inhibition [16]: 4% | inhibition [17]: < 10% | inhibition [18]: < 10% | inhibition [19]: 7% | inhibition [20]: < 10% | half-life [21]: 48 min | inhibition [22]: 43% | inhibition [23]: < 10% | inhibition [24]: < 10%
